Measurements from different studies.
Protocols differ between the studies behind these lines. pIC50: −log10 of the molar value.
Cell line: HepG2
Observed: cell growth or viability

Compound | technique | concentration | time | measurement | value
COc1ccc(NC(=O)c2c(Nc3ccccc3)sc(C(=O)NN=Cc3ccccc3)c2NC(C)=O)cc1 | SRB | 1 nM | 48 h | viability | 99.3%
Clc1ccccc1-c1nc2ccccc2[nH]1 | MTT |  | 48 h | pIC50 | 4.50
CCOC(=O)c1ccc(-n2c(C)cc(/C=C/c3ccc(OCC)cc3)c(C#N)c2=O)cc1 | MTT | 6.25 µM | 24 h | viability | 100%
C=CCn1c(-c2ccc([N+](=O)[O-])cc2)nc2ccccc21 | MTT |  |  | pIC50 | 4.43
CC(=O)Nc1cccc(-n2c(=O)n(C3CC3)c(=O)c3c(Nc4ccc(I)cc4F)n(C)c(=O)c(C)c32)c1 | resazurin | 25 nM | 72 h | viability | 42.6%
COc1ccc(NC(=O)c2c(Nc3ccccc3)sc(C(=O)NN=Cc3ccc(OC)c(O)c3)c2NC(C)=O)cc1 | SRB | 100 µM | 48 h | viability | 22.4%
CCOC(=O)c1ccc(-n2c(-c3ccc(C)cc3)cc(-c3ccc(O)cc3)c(C#N)c2=O)cc1 | MTT | 12.5 µM | 24 h | viability | 50.4%
COc1ccc(NC(=O)c2c(Nc3ccccc3)sc(C#N)c2NC(=O)CNc2ccccc2Cl)cc1 | SRB | 0.1 µM | 48 h | viability | 95.7%
O=[N+]([O-])c1ccc(-c2nc3ccccc3[nH]2)cc1 | MTT |  | 48 h | pIC50 | 4.68
CCOC(=O)c1ccc(N2C(N)=C(C#N)C3(C(=O)Nc4ccccc43)C(C#N)=C2O)cc1 (stereo not shown) | MTT | 100 µM | 24 h | viability | 10.7%
COc1ccc(-c2nc3ccccc3[nH]2)cc1OC | MTT |  | 48 h | pIC50 | 4.36
COc1ccc(NCC(=O)Nc2c(C#N)sc(Nc3ccccc3)c2C(=O)Nc2ccc(OC)cc2)cc1 | SRB | 1 nM | 48 h | viability | 97.2%
CCOC(=O)c1ccc(-n2c(N)c(C#N)c(CC#N)c(C#N)c2=O)cc1 | MTT | 6.25 µM | 24 h | viability | 71.8%
